Experimental data as given in paper PMC2582604 (Nucleic Acids Research, 2008).

What was measured:
[1] = tested on: HeLa pLuc705 cells; assay: HeLa pLuc705 splicing redirection, luciferase upregulation; format: cell-based
Procedure, shortened: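 HeLa pLuc705 cells were seeded at 1.75 × 10^5/well and grown overnight. Test compound was added for 4 h in OptiMEM without transfection agent, then diluted with DMEM/10% FBS for a further 20 h. Cells were washed in ice-cold PBS and lysed. Luminescence was normalised to BCA protein (550 nm) and expressed as RLU/µg protein or fold over background. Triplicates averaged.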

[2] = tested on: HeLa pLuc705 cells; assay: Energy dependence of uptake; format: cell-based; conditions: 1 µM conjugate, 30 min pre-incubation, 1 h incubation, luciferase read-out
Procedure, shortened: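 Cells pre-incubated 30 min in OptiMEM at either 37°C or 4°C. Conjugate was then added at 1 μM final and incubation continued 1 h. Read-out was luciferase in lysates, normalised to BCA protein, as in the splicing redirection assay.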

[3] = tested on: aberrant β-globin intron 705 site in HeLa pLuc705 cells; assay: HeLa pLuc705 splicing redirection, RT-PCR analysis; format: cell-based; conditions: RT-PCR assay
Procedure, shortened: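 HeLa pLuc705 cells were treated with increasing conjugate concentrations as in the luciferase assay (4 h OptiMEM, then 20 h with added serum medium). Total RNA was extracted from the leftover lysate after luciferase and protein measurement. RT-PCR products were separated on 2% agarose and gels scanned to quantify aberrant versus correctly spliced RNA. EC50 of splicing redirection was taken from the dose series.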

[4] = Serum stability assay; format: in vitro ADME, mouse; conditions: 37°C
Procedure, shortened: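 Conjugate (20 μM) incubated at 37°C in PBS with 20% mouse serum (from clotted blood of female Balb/c mice, cleared by 3 × 30 min centrifugation at 4°C). Aliquots at 0, 15, 30, 60 and 120 min were quenched in 10% dichloroacetic acid in H2O/CH3CN (50/50) and held at –20°C. Supernatant after protein pelleting was analysed by MALDI-TOF MS; cleavage sites were assigned from fragment masses, semi-quantitatively.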

[5] = tested on: dystrophin pre-mRNA exon 23 in mdx myoblasts; assay: Exon skipping after electroporation into mdx myoblasts; format: cell-based, mouse; conditions: 0.5 nmol electroporated into mdx myoblasts, 24 h, nested RT-PCR
Procedure, shortened: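 H2K mdx myoblasts (undifferentiated) were grown 2 days at 33°C, 10% CO2, in 20% FBS/DMEM with interferon γ, then trypsinised. 1.5 × 10^6 cells/100 µl Nucleofector Solution V were pulsed with 0.5 nmol PNA, conjugate or sense control PNA (program T-020). Cells rested 10 min at room temperature in OptiMEM, then cultured 24 h on gelatin at 33°C. Total RNA underwent one-step RT-PCR then nested PCR; 2% agarose gel.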

[6] = tested on: HeLa pLuc705 cells; assay: Endocytosis inhibitor study, luciferase read-out; format: cell-based; conditions: 1 μM conjugate
Procedure, shortened: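 HeLa pLuc705 cells pre-incubated 30 min in OptiMEM at 37°C with inhibitor: chlorpromazine 30 μM or K+ depletion (clathrin), nystatin 50 μM or filipin-III 5 μg ml–1 (caveolae), methyl-β-cyclodextrin 2.5 mM or EIPA 1 mM (macropinocytosis). Inhibitor levels and timings were set to spare protein synthesis. Conjugate then added to 1 μM final for 30 min. Luciferase read as in the splicing assay.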

(RXR)3-IKILFQN-R|RMKWKKC [Pip1–PNA705]
fold increase in luminescence compared to R6Pen–PNA705 ([1]; at similar concentrations, HeLa pLuc705 luciferase assay): two to three times
uptake mechanism from splicing redirection activity at 37°C and 4°C [2]: energy-dependent uptake mechanism
EC50 improvement relative to R6Pen–PNA [3]: about 2 fold
time to full cleavage in 20% mouse serum ([4]; 20 μM conjugate, PBS with 20% mouse serum, MALDI-TOF MS): ≤ 1 h
major serum proteolytic cleavage site ([4]; 20% mouse serum, fragment masses by MALDI-TOF MS): between amino acids R17 and R18

(R-Ahx-R)3IdKILFQNdRRMKWHKBC [Pip2a–PNA705]
uptake mechanism from splicing redirection activity at 37°C and 4°C [2]: energy-dependent uptake mechanism

sense control PNA: sense 20-mer PNA control sequence AGGTAAGCCGAGGTTTGGCC (all peptide nucleic acid (PNA))
exon skipping after electroporation [5]: no exon skipping

(R-Ahx-R)3IHILFQNdRRMKWHKBC [Pip2b–PNA705]
effect of EIPA on luciferase expression ([6]; EIPA 1 mM (macropinocytosis)): no effect
inhibitory effect of fillipin-III on luciferase expression ([6]; fillipin-III 5 μg ml–1 (caveolae)): 36%
effect of methyl-β-cyclodextrin on luciferase expression ([6]; methyl-β-cyclodextrin 2.5 mM (macropinocytosis)): increased luciferase expression
inhibitory effect of nystatin on luciferase expression ([6]; nystatin 50 μM (caveolae)): 12%
activity compared to RXR4–PNA705 ([1]; HeLa pLuc705, absence of transfection or permeabilization agent): 3- to 4 fold
uptake mechanism from splicing redirection activity at 37°C and 4°C [2]: energy-dependent uptake mechanism
stability to serum proteolysis ([4]; 20 μM conjugate, PBS with 20% mouse serum, 1 h, MALDI-TOF MS): predominantly stable for 1 h
